Measurements taken from ChEMBL document CHEMBL4477205, “Discovery of New Chemical Entities for Old Targets: Insights on the Lead Optimization of Chromone-Based Monoamine Oxidase B (MAO-B) Inhibitors” (J Med Chem, 2016).
Each block holds one compound with its values, some of them ahead of it. Activity calls are given as the source filed them. No cut-off for these calls is given here.

How the values were obtained:
[1] = target: T1, Amine oxidase [flavin-containing] A (Homo sapiens, UniProt P21397); test: Inhibition of human microsomal MAO-A expressed in recombinant baculovirus infected insect BTI-TN-5B1-4 cells assessed as reduction in H2O2 production at 10 uM using p-tyramine as substrate after 15 mins by fluorescence assay
T1 sequence (P21397 whole entry): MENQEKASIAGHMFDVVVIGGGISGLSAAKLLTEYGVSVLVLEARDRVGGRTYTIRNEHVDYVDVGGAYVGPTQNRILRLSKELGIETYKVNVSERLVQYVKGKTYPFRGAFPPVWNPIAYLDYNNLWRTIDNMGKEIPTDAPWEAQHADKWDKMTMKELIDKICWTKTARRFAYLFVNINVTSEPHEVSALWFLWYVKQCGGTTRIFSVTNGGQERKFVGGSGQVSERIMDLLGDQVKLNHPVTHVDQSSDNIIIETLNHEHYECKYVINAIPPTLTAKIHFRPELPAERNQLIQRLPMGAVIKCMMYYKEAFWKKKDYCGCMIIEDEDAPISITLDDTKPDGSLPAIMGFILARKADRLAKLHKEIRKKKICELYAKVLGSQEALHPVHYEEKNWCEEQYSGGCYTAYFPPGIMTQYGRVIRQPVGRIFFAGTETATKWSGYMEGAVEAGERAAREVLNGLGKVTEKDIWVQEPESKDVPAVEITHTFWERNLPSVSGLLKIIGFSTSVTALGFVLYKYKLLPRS

Homo sapiens = organism: Homo sapiens; test: Selectivity index, ratio of IC50 for human microsomal MAO-A expressed in recombinant baculovirus infected insect BTI-TN-5B1-4 cells to IC50 for human microsomal MAO-B expressed in recombinant baculovirus infected insect BTI-TN-5B1-4 cells
[2] = target: T2, Amine oxidase [flavin-containing] B (Homo sapiens, UniProt P27338); test: biochemical; format: cell-based, BTI-TN-5B1-4
T2 sequence (P27338 whole entry): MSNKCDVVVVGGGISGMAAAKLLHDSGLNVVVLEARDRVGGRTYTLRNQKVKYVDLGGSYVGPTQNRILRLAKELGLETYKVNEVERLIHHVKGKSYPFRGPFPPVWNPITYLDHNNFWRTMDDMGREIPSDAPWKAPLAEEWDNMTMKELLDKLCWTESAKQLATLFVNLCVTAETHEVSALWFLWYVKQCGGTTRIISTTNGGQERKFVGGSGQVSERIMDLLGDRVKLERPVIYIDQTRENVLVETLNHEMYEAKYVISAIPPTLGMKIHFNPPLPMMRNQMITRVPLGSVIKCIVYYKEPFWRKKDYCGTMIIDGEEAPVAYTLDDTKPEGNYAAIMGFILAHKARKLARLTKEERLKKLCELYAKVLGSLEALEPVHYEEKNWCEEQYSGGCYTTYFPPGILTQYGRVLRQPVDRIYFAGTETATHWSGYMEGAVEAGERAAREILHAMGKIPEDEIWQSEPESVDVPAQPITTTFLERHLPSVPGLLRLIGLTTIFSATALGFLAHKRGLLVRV

[3] = target: T2, Amine oxidase [flavin-containing] B; test: Reversible inhibition of human microsomal MAO-B expressed in recombinant baculovirus infected insect BTI-TN-5B1-4 cells assessed as increase in residual enzyme activity at 40 nM after 60 mins; conditions: bti-tn-5b1-4, 1 h, 0.04 µM
[4] = target: T1, Amine oxidase [flavin-containing] A; test: Inhibition of human microsomal MAO-A expressed in recombinant baculovirus infected insect BTI-TN-5B1-4 cells assessed as reduction in H2O2 production at 100 uM using p-tyramine as substrate after 15 mins by fluorescence assay
SH-SY5Y [5] = test: Cytotoxicity against human SH-SY5Y cells assessed as cell viability at 1 uM after 24 hrs by MTT assay (reference value: […] +/- 11.7 %); format: functional; conditions: read-out: Activity
SH-SY5Y [6] = test: Cytotoxicity against human SH-SY5Y cells assessed as cell viability at 10 uM after 24 hrs by MTT assay (reference value: […] +/- 11.7 %); format: functional; conditions: read-out: Activity
SH-SY5Y [7] = test: Cytotoxicity against human SH-SY5Y cells assessed as reduction in cell viability at 1 to 10 uM after 24 hrs by neutral red uptake assay; format: functional, cell-based
In short: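 SH-SY5Y cells grown to confluence over 3 days and exposed 24 h to compound at 1 and 10 μM in serum-free medium, with a 0.1% DMSO vehicle control. Neutral red 50 μg/mL added for 2 h at 37 °C. Dye extracted with ethanol/water (1:1) containing 5% acetic acid and read at 540 nm. Uptake expressed as % of control.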

[8] = target: T1, Amine oxidase [flavin-containing] A; test: Inhibition of human microsomal MAO-A expressed in recombinant baculovirus infected insect BTI-TN-5B1-4 cells assessed as reduction in H2O2 production using p-tyramine as substrate after 15 mins by fluorescence assay
SH-SY5Y [9] = test: Cytotoxicity against human SH-SY5Y cells assessed as reduction in cell viability at 1 uM after 24 hrs by MTT assay; format: functional, cell-based

INH [1]: Not Active
IC50 ([2]; read-out: IC50): 1.38 µM
SMILES: O=C(Nc1ccc(O)cc1)c1coc2ccccc2c1=O
Ratio IC50 (Homo sapiens): > 7.2

inhibition (INH) [3]: Active
INH [4]: Not Active
SMILES: C[C@H](NCc1ccc(OCc2cccc(F)c2)cc1)C(N)=O [SAFINAMIDE]

SMILES: O=C(Nc1cccc(Cl)c1)c1coc2ccccc2c1=O
viability at 1 µM (SH-SY5Y [5]): 64.3%
viability at 10 µM (SH-SY5Y [6]): 43.7%
Activity (SH-SY5Y [7]): inactive

IC50 [8]: Nd(Insoluble)
IC50 ([2]; bti-tn-5b1-4): Nd(Insoluble)
SMILES: O=C(Nc1ccc(Cl)c(Cl)c1)c1coc2ccccc2c1=O

IC50 [8]: Nd(Insoluble)
IC50 ([2]; bti-tn-5b1-4): Nd(Insoluble)
SMILES: O=C(Nc1ccc(S)cc1)c1coc2ccccc2c1=O

SMILES: Cc1ccc(NC(=O)c2coc3ccccc3c2=O)cc1C
viability at 10 µM (SH-SY5Y [6]): 74.5%
Activity (SH-SY5Y [9]): inactive
Activity (SH-SY5Y [7]): inactive

IC50 [8]: Nd(Insoluble)
IC50 ([2]; bti-tn-5b1-4): Nd(Insoluble)
SMILES: O=C(Nc1cc(Cl)c(Cl)c(Cl)c1)c1coc2ccccc2c1=O
